From ChEMBL document CHEMBL1130999, “GPIIb/IIIa integrin antagonists with the new conformational restriction unit, trisubstituted beta-amino acid derivatives, and a substituted benzamidine structure” (J Med Chem, 1998) come the findings set out here.

The species entered for one data set is Homo sapiens. Nature of the data set: Inhibition of collagen-induced platelet aggregation in human platelet-rich plasma. Type of data set: functional. A digest of the protocol: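 Human citrated PRP (160g, 15 min, room temperature) with platelet-poor plasma as reference. Samples at various concentrations were added at 37 °C 1 min before 5 µg/mL collagen. Aggregation was read as the increase in light transmission. Percent inhibition of aggregation rate versus control gave IC50 from dose-inhibition curves. Values are means ± SEM of three experiments; GRGDS peptide served as reference.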

The target of data set [1] is Integrin alpha-IIb/beta-3 (Homo sapiens, UniProt P05106+P08514). Kind of data set: Binding affinity to human fibrinogen receptor. Format: protein-complex assay. The method, boiled down: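 Competitive solid-phase ELISA. Plates were coated with 5 µg/mL human GPIIb/IIIa overnight at 4 °C and blocked 3 h at room temperature with 35 mg/mL BSA in 50 mM Tris, 100 mM NaCl, 2 mM CaCl₂, 0.02% NaN₃, pH 7.4. Human fibrinogen solution (30 µg/mL as added) plus inhibitor was incubated 3 h at room temperature. Bound fibrinogen was detected with alkaline phosphatase-conjugated anti-human fibrinogen antibody.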

A short description of data set [2]: Elimination T1/2 in Guinea pig (IV dose). The note with it: in vivo, read-out: T1/2 beta.
A further data set can be described thus: Tmax in rat (PO dose). The conditions noted are these: in vivo.
Data set [3] is described as follows: Cmax in rat (PO dose). Type of data set: ADME, organism-based. Also on record: route oral. The conditions noted are these: in vivo. A digest of the protocol: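 Male Sprague-Dawley rats (190-210 g) were fasted overnight with water available. Dosing was 10 mg/kg po as a suspension in 2% arabic gum. Jugular vein blood was drawn at 30, 60 and 120 min, and active-form plasma levels were measured by HPLC. Cmax is the highest of these three time points.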

A short description of data set [4]: Elimination T1/2 in Guinea pig (IV dose). The conditions noted are these: in vivo.

Integrin alpha-IIb/beta-3, sequence (P05106 27-788 limits assumed): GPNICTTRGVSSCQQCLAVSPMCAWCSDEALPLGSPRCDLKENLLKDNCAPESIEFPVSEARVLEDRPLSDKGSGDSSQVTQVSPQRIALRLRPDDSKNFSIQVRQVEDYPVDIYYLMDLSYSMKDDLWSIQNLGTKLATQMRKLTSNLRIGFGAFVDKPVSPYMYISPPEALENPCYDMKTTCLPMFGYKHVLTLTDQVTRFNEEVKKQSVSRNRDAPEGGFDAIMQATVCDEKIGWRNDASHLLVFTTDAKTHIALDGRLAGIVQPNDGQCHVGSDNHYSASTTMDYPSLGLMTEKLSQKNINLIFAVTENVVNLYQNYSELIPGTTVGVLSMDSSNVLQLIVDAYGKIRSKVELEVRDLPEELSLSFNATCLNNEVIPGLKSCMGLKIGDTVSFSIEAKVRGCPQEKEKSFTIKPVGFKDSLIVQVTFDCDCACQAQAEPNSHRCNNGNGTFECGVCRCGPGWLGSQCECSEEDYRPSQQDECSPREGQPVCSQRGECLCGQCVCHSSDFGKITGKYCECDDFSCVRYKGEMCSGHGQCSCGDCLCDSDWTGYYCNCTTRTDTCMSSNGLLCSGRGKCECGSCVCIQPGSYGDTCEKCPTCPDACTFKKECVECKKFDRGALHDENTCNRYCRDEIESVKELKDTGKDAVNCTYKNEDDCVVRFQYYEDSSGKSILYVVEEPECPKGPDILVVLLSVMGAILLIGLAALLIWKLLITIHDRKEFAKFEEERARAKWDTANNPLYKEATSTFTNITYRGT
Integrin alpha-IIb/beta-3, sequence (P08514 32-887 limits assumed): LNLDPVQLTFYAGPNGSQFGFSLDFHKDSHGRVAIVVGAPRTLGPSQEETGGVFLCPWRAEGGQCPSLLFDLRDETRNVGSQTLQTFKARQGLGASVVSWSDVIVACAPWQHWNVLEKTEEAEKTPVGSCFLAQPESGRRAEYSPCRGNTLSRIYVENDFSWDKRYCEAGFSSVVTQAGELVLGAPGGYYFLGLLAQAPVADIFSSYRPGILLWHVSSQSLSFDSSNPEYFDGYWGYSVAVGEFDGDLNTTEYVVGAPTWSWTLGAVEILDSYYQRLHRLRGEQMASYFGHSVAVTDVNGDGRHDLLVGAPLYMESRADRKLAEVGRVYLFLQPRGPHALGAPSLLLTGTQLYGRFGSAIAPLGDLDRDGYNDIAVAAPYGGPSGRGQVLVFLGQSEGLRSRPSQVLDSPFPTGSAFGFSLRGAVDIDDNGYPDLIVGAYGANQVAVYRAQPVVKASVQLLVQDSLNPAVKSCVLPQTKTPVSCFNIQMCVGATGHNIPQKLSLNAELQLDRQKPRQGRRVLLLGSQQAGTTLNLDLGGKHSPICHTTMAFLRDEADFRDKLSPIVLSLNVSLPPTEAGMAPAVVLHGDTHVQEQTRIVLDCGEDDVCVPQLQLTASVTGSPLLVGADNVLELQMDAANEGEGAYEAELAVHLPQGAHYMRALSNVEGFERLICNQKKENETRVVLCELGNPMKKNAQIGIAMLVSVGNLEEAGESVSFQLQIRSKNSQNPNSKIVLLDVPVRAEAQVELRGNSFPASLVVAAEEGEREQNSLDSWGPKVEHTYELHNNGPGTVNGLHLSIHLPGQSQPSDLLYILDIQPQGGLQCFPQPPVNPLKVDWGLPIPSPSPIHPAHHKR
Integrin alpha-IIb/beta-3, sequence (P08514 891-1039 limits assumed): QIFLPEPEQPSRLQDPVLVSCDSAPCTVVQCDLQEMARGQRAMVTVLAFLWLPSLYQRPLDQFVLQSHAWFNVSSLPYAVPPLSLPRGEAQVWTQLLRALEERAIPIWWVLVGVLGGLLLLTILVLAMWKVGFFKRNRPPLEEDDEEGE

As for `CC(NC(=O)c1ccc(C(=N)N)cc1F)C(C)(C)C(=O)N1CCC(CC(=O)O)CC1` (stereo not given), the IC50 turned out to be 0.076 µM in the data set filed under Homo sapiens and 0.0043 µM in data set [1]. For the same molecule, the half-life in data set [2] came to 1.4 h.

As to `CCC(NC(=O)c1ccc(C(=N)N)cc1F)C(C)(C)C(=O)N1CCC(CC(=O)O)CC1` (stereo not given), the 50% inhibitory concentration (IC50) came to 0.062 µM in the data set listed under Homo sapiens and 0.0027 µM in data set [1]. In addition, in data set [2], the half-life stood at 1.48 h.

Turning to `CC(C)CC(NC(=O)c1ccc(C(=N)N)cc1)C(C)(C)C(=O)N1CCC(CC(=O)O)CC1` (stereo not given), the IC50 is 0.081 µM in the data set filed under Homo sapiens and 0.0027 µM in data set [1]. For the same molecule, in data set [2], the half-life amounted to 0.917 h.

Consider `C/C=C/C(NC(=O)c1ccc(C(=N)N)cc1)C(C)(C)C(=O)N1CCC(CC(=O)O)CC1` (stereo not given), for which the IC50 in the data set filed under Homo sapiens was found to be 0.17 µM; in data set [1] it was 0.013 µM. Further, the half-life in data set [2] was determined as 0.933 h.

Turning to `CC(C)(CNC(=O)c1ccc(C(=N)N)cc1)C(=O)N1CCC(CC(=O)O)CC1`, the IC50 in data set [1] is 0.125 µM. That is a sub-micromolar value.

Turning to `CC(C)(C(=O)N1CCC(CC(=O)O)CC1)C(NC(=O)c1ccc(C(=N)N)cc1Cl)c1ccccc1` (stereo not given), the IC50 in the data set filed under Homo sapiens came out at 0.37 µM; in data set [1], 0.0273 µM. In addition, the half-life in data set [2] worked out at 1.25 h.

Consider `CCOC(=O)CC1CCN(C(=O)C(C)(C)C(CC)NC(=O)c2ccc(C(=N)N3CCSC3)cc2F)CC1` (stereo not given), for which the Tmax in the data set “Tmax in rat (PO dose)” is 0.5 h. Also, in data set [3], the Cmax was 1210 ng/mL. Further, the IC50 in the data set listed under Homo sapiens came out at 0.045 µM; in data set [1], 0.0023 µM. Also, the half-life in data set [2] was found to be 1.83 h.

For `CCCCCC(NC(=O)c1ccc(C(=N)N)cc1)C(C)(C)C(=O)N1CCC(CC(=O)O)CC1` (stereo not given), the IC50 came to 0.16 µM in the data set filed under Homo sapiens and 0.0223 µM in data set [1]. The half-life in data set [2] is 0.517 h.

Consider `C#CCN(C(=O)c1ccc(C(=N)N)cc1)C(CCCC)C(C)(C)C(=O)N1CCC(CC(=O)O)CC1` (stereo not given), for which the values for the IC50 (in the data set filed under Homo sapiens; in data set [1]) were 1.4 µM and 0.363 µM, respectively. For the same molecule, the half-life in data set [2] worked out at 1.5 h.

With `CC(NC(=O)c1ccc(C(=N)N)cc1)C(C)(C)C(=O)N1CCC(CC(=O)O)CC1` (stereo not given), the IC50 in the data set filed under Homo sapiens was determined as 0.082 µM; in data set [1], 0.0053 µM. Besides, the half-life in data set [2] was found to be 0.883 h.

With `CC(C)(C(=O)N1CCC(CC(=O)O)CC1)C(NC(=O)c1ccc(C(=N)N)cc1)c1ccc(O)cc1` (stereo not given), the IC50 turned out to be 0.22 µM in the data set listed under Homo sapiens and 0.0237 µM in data set [1]. In addition, the half-life in data set [2] came to 1.05 h.

`CCOC(=O)CC1CCN(C(=O)C(C)(C)C(CC)NC(=O)c2ccc(C(=N)N3CCN(c4ccc(F)cc4)CC3)cc2F)CC1` (stereo not given): the time of peak concentration (Tmax) in the data set “Tmax in rat (PO dose)” is 1 h. The Cmax in data set [3] is 232 ng/mL. Further, the IC50 in the data set listed under Homo sapiens came out at 0.079 µM; in data set [1] it was 0.0056 µM. The half-life in data set [2] was 0.417 h.

`CCOC(=O)CC1CCN(C(=O)C(C)(C)C(CC)NC(=O)c2ccc(C(=N)N3CCCC3)cc2F)CC1` (stereo not given): the Tmax in “Tmax in rat (PO dose)” is 1 h. This molecule also had a Cmax in data set [3] of 194 ng/mL. For the same molecule, the IC50 in the data set filed under Homo sapiens is 0.089 µM; in data set [1], 0.007 µM. Besides, in data set [2], the half-life was 2.07 h.

As to `CCOC(=O)CC1CCN(C(=O)C(C)(C)C(CC)NC(=O)c2ccc(C(=N)N)cc2F)CC1` (stereo not given), in the data set “Tmax in rat (PO dose)”, the Tmax was 0.5 h. In addition, in data set [3], the peak level (Cmax) was 90 ng/mL. For the same molecule, the IC50 is 0.062 µM in the data set listed under Homo sapiens and 0.0027 µM in data set [1]. The half-life in data set [2] was 1.48 h.

As to `CC(C)(C(=O)N1CCC(CC(=O)O)CC1)C(NC(=O)c1ccc(C(=N)N)cc1)c1cccc(Cl)c1` (stereo not given), the half-maximal inhibitory concentration (IC50) came out at 0.25 µM in the data set listed under Homo sapiens and 0.0313 µM in data set [1]. Besides, the half-life in data set [2] is 2.5 h.

As to `CCCCC(NC(=O)c1ccc(C(=N)N)cc1)C(C)(C)C(=O)N1CCC(CC(=O)O)CC1` (stereo not given), the IC50 in the data set filed under Homo sapiens was determined as 0.082 µM; in data set [1] it was 0.0038 µM. The half-life in data set [2] was 1.03 h.

Take `CN(C(=O)c1ccc(C(=N)N)cc1)C(c1ccccc1)C(C)(C)C(=O)N1CCC(CC(=O)O)CC1` (stereo not given): the IC50 in the data set listed under Homo sapiens came to 0.3 µM; in data set [1], 0.0213 µM. Also, in data set [2], the half-life was 1.42 h.

As for `CC(C)(C(=O)N1CCC(CC(=O)O)CC1)C(NC(=O)c1ccc(C(=N)N)cc1)c1ccc2ccccc2c1` (stereo not given), the IC50 in the data set listed under Homo sapiens is 0.38 µM; in data set [1], 0.021 µM. For the same molecule, in data set [2], the half-life was 0.85 h.

For the molecule `CCCCC(NC(=O)c1ccc(C(=N)N)cc1F)C(C)(C)C(=O)N1CCC(CC(=O)O)CC1` (stereo not given), the values for the IC50 (in the data set listed under Homo sapiens; in data set [1]) were 0.081 µM and 0.0057 µM, respectively. In data set [2], the half-life amounted to 1.3 h.

Regarding `CC(C)(C(=O)N1CCC(CC(=O)O)CC1)C(NC(=O)c1ccc(C(=N)N)cc1)c1ccc(Cl)cc1` (stereo not given), the IC50 in the data set filed under Homo sapiens came to 0.66 µM; in data set [1], 0.0347 µM. Besides, in data set [2], the half-life came out at 1.2 h.

With `CCOC(=O)CC1CCN(C(=O)C(C)(C)C(CC)NC(=O)c2ccc(C(=N)N3CCOCC3)cc2F)CC1` (stereo not given), the Tmax in “Tmax in rat (PO dose)” was 0.5 h. For the same molecule, the Cmax in data set [3] was found to be 922 ng/mL. Besides, the results for the half-inhibitory concentration (IC50) (in the data set listed under Homo sapiens; in data set [1]) were 0.16 µM and 0.004 µM, respectively. In addition, in data set [2], the half-life turned out to be 4.62 h.

In turn, `CC(C)(C(=O)N1CCC(CC(=O)O)CC1)C(NC(=O)c1ccc(C(=N)N)cc1)c1ccccc1` (stereo not given) showed a half-life in data set [4] of 0.533 h. Also, the IC50 is 0.23 µM in the data set filed under Homo sapiens and 0.0253 µM in data set [1].

In turn, `CCC(NC(=O)c1ccc(C(=N)N)cc1)C(C)(C)C(=O)N1CCC(CC(=O)O)CC1` (stereo not given) returned a half-inhibitory concentration (IC50) in the data set filed under Homo sapiens of 0.085 µM. Further, the half-life in data set [2] was 1.3 h.

As to `CC(C)(C(=O)N1CCC(CC(=O)O)CC1)C(CCc1ccccc1)NC(=O)c1ccc(C(=N)N)cc1` (stereo not given), the half-maximal inhibitory concentration (IC50) amounted to 0.16 µM in the data set filed under Homo sapiens and 0.0473 µM in data set [1]. Besides, the half-life in data set [2] turned out to be 0.767 h.

In the case of `CC(C)C(NC(=O)c1ccc(C(=N)N)cc1)C(C)(C)C(=O)N1CCC(CC(=O)O)CC1` (stereo not given), the figures for the IC50 (in the data set filed under Homo sapiens; in data set [1]) were 0.15 µM and 0.0086 µM, respectively. Moreover, in data set [2], the half-life turned out to be 0.8 h.

For the molecule `CC(C)(C(=O)N1CCC(CC(=O)O)CC1)C(NC(=O)c1ccc(C(=N)N)cc1)c1cccc(O)c1` (stereo not given), the IC50 in the data set listed under Homo sapiens is 0.076 µM; in data set [1] it was 0.0026 µM. In addition, the half-life in data set [2] was 1.08 h.

On to `CCOC(=O)CC1CCN(C(=O)C(C)(C)C(CC)NC(=O)c2ccc(C(=N)N3CCN(C)CC3)cc2F)CC1` (stereo not given), for which, in “Tmax in rat (PO dose)”, the Tmax was 2 h. For the same molecule, the peak concentration (Cmax) in data set [3] came to 392 ng/mL. Besides, the IC50 in the data set filed under Homo sapiens was 0.072 µM; in data set [1], 0.0054 µM. In addition, the half-life in data set [2] stood at 1.77 h.

For `CCCC(NC(=O)c1ccc(C(=N)N)cc1)C(C)(C)C(=O)N1CCC(CC(=O)O)CC1` (stereo not given), the IC50 in the data set listed under Homo sapiens was 0.082 µM; in data set [1], 0.0051 µM. In addition, in data set [2], the half-life came to 0.9 h.

As to `CC(C)(/C=C/C(=O)c1ccc(C(=N)N)cc1)C(=O)N1CCC(CC(=O)O)CC1`, the half-inhibitory concentration (IC50) worked out at 0.31 µM in the data set listed under Homo sapiens and 0.036 µM in data set [1].

Turning to `CCOC(=O)CC1CCN(C(=O)C(C)(C)C(CC)NC(=O)c2ccc(C(=N)N3CCC(O)CC3)cc2F)CC1` (stereo not given), the Tmax in “Tmax in rat (PO dose)” was 1 h. Further, in data set [3], the Cmax worked out at 290 ng/mL. Also, the IC50 in the data set listed under Homo sapiens was 0.048 µM; in data set [1] it was 0.0058 µM. Further, the half-life in data set [2] came to 3.5 h.
